CAL PDZ FP-1 = untagged CAL PDZ binding inhibitors, primary screen, biochemical, fluorescence polarization, HTS | Golgi-associated PDZ and coiled-coil motif-containing protein (Homo sapiens), Q9HD26 | purified CAL PDZ, TMR-peptide fluorescence polarization, 1 h | inhibition, % at 24.9 µM | 300,000 compounds, 0.92% hits;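 active = mean inhibition of at least 30% with at least half of replicates also reaching 30%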;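 note: 0% = DMSO neutral control and 100% = excess unlabeled competitor peptide PRC23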
SR-BI uptake up = activators of SR-BI mediated DiI-HDL uptake, primary screen, ldlA[mSR-BI] CHO cells, DiI fluorescence; AID 504775, 2011; activation, % at 12.5 µM; 320,000 compounds, 0.096% hits; 3 h; 100 = double the neutral-control signal;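 active = mean replicate activation of at least 60% and every replicate at or above 60%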;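 note: 0% = median plate neutral-control signal and 100% = twice that signal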
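Material: SR-BI-overexpressing, LDLR-lacking CHO cells; schedule: compound exposure 3 h, 37 °C; reagent: DiI-labelled HDL at 10 µg/mL final; technique: bottom-read fluorescence, 550/595 nm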
dFosB act = activators of delta FosB homodimer, primary screen, biochemical, fluorescence polarization, TAMRA-CDK5 oligo, single point; Protein FosB (Mus musculus), P13346; purified delta FosB; percent of positive-control signal above neutral wells; activation, % at 25 µM; 340,000 compounds, 0.99% hits; AID 493131, 2011;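 active = mean activation above about 17%, with every replicate also reaching it, limit read from the data, passing the limit was not always enough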
Target sequence (P13346 whole entry, looked up): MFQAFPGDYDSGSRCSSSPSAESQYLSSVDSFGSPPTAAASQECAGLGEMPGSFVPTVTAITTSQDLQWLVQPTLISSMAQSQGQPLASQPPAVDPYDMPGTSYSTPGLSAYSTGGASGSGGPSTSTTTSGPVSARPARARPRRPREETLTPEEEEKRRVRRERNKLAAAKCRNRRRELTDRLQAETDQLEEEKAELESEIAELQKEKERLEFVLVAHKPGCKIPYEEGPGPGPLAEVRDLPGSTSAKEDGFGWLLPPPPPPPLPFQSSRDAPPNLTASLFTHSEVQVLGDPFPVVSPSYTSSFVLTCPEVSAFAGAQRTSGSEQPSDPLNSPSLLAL
CAL PDZ FP-2 = CAL PDZ peptide-binding inhibitors, primary screen, biochemical, fluorescence polarization, Cer-tagged CAL PDZ, HTS; Golgi-associated PDZ and coiled-coil motif-containing protein (Homo sapiens), Q9HD26; purified CAL PDZ, TMR-peptide fluorescence polarization, 1 h; inhibition, % at 20 µM; 330,000 compounds, 0.02% hits; AID 504414, 2011;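 active = highest replicate inhibition of at least 40%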;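 note: plate controls were DMSO neutral control wells for no effect and unlabeled competitor peptide control wells for full effect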
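Control set: unlabelled peptide and DMSO controls / Material: purified CerCALP PDZ construct / Timing: 1 h incubation at room temperature before polarization reading / Doses: 20 µM, one dose / Detection: fluorescence polarization (mP)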
SR-BI DiI inh = inhibitors of SR-BI mediated HDL lipid uptake, primary screen, ldlA[mSR-BI] cells, fluorescence, single point; ldlA[mSR-BI] CHO cells, DiI-HDL uptake fluorescence, 3 h; inhibition, % at 12.5 µM; 320,000 compounds, 0.96% hits;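 active = mean replicate inhibition of at least 70% and a set share of replicates each scoring 70 or more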;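 note: 0% = median of neutral control wells and 100% = median of positive control wells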
Numbers without * were called inactive. Rows were chosen to be rich in hits. Some 2.8% of all compounds tested hit in one or more screens of this group.

`COc1ccc(Nc2nc(N3CCN(C)CC3)nc3ccccc23)c(OC)c1` gave CAL PDZ FP-1 53*, SR-BI uptake up -12, dFosB act 5, CAL PDZ FP-2 2 and SR-BI DiI inh 12.
Screening CCCNC(=O)CSc1nc(-c2cccs2)cc(C(F)(F)F)n1 returned CAL PDZ FP-1 1, SR-BI uptake up -19, dFosB act 1, CAL PDZ FP-2 -1 and SR-BI DiI inh 19.
`COc1ccccc1/C=C1/C(=O)N(c2ccccc2)N=C1C` gave CAL PDZ FP-1 -1, SR-BI uptake up -18, dFosB act -4, CAL PDZ FP-2 0 and SR-BI DiI inh 18.
N#Cc1ccccc1NC(=O)COC(=O)COc1ccccc1[N+](=O)[O-] was read as CAL PDZ FP-1 35*, SR-BI uptake up 21, dFosB act 1, CAL PDZ FP-2 -1 and SR-BI DiI inh -21.
For COc1cc(OC)c(NC2=CC(=O)C(=O)c3ccccc32)cc1Cl the results were CAL PDZ FP-1 -5, SR-BI uptake up -102, dFosB act -14, CAL PDZ FP-2 -1 and SR-BI DiI inh 102*.
Screening CCOC(=O)c1ccc(NC(=O)c2ccc(OC(C)C)c(OC)c2)cc1 returned CAL PDZ FP-1 -2, SR-BI uptake up -92, dFosB act -16, CAL PDZ FP-2 -2 and SR-BI DiI inh 92*.
O=C(CSCc1ccc(Cl)cc1)NN=C1CCCC1 was read as CAL PDZ FP-1 72*, SR-BI uptake up 2, dFosB act 7, CAL PDZ FP-2 0 and SR-BI DiI inh -2.
Screening CCOC(=O)C1=C(C)NC(C)=C(C(=O)OCC)C1c1ccco1 returned SR-BI uptake up -2, dFosB act -5, CAL PDZ FP-2 0 and SR-BI DiI inh 2.
COc1cc(C(=O)NNC(=O)c2ccccc2OCc2c(C)noc2C)cc(OC)c1OC was read as SR-BI uptake up -11, dFosB act -2, CAL PDZ FP-2 -1 and SR-BI DiI inh 11.
CC(=O)Nc1cccc(NC(=O)C(=O)NCC(c2ccco2)N2CCc3ccccc32)c1 (centres undefined) was read as CAL PDZ FP-1 -1, SR-BI uptake up -11, dFosB act -6, CAL PDZ FP-2 0 and SR-BI DiI inh 11.
For CCc1ccc(-c2cc(C)no2)cc1S(=O)(=O)N1CCN(c2ccccc2)CC1 the results were CAL PDZ FP-1 -5, SR-BI uptake up -40, dFosB act -4, CAL PDZ FP-2 -3 and SR-BI DiI inh 40.
Screening CC12CN3CC(C)(CN(C1)C3c1ccc(Cl)cc1Cl)C2O (centres undefined) returned CAL PDZ FP-1 -3, SR-BI uptake up 79*, dFosB act 8, CAL PDZ FP-2 -2 and SR-BI DiI inh -79.
For Cc1ccc(Cn2ccsc2=NC(=O)COC(=O)c2ccc(NC(=O)CC#N)cc2)cc1 the results were SR-BI uptake up -77, dFosB act -18, CAL PDZ FP-2 -1 and SR-BI DiI inh 77*.
O=C(COC(=O)CNC(=O)c1ccc([N+](=O)[O-])o1)Nc1ncc(C(F)(F)F)cc1Cl was read as CAL PDZ FP-1 3, SR-BI uptake up 13, dFosB act -2, CAL PDZ FP-2 1 and SR-BI DiI inh -13.
Screening Cc1cccc(C(=O)NNC(=O)c2c(-c3ccccc3Cl)noc2C)c1O returned CAL PDZ FP-1 5, dFosB act -9 and CAL PDZ FP-2 -2.
For CCC(CC)c1nnc(NC(=O)CN2C(=O)NC3(CCCC3)C2=O)s1 the results were CAL PDZ FP-1 -4, SR-BI uptake up -19, dFosB act 3, CAL PDZ FP-2 -3 and SR-BI DiI inh 19.
COc1cc(C)c(NC(=O)c2cccc(S(=O)(=O)N3CCCC3)c2)cc1OC was read as SR-BI uptake up -86, dFosB act 0, CAL PDZ FP-2 0 and SR-BI DiI inh 86*.
`Cc1cc(C(=O)NNC(=O)/C=C/c2ccco2)c(C)o1` gave CAL PDZ FP-1 -3, SR-BI uptake up 17, dFosB act -15, CAL PDZ FP-2 -1 and SR-BI DiI inh -17.
Screening CCN(CC)S(=O)(=O)c1cccc(C(=O)N/N=C/c2c(C)nn(-c3ccccc3)c2Cl)c1 returned CAL PDZ FP-1 0, SR-BI uptake up -73, dFosB act 5, CAL PDZ FP-2 0 and SR-BI DiI inh 73*.
Screening O=S(=O)(Nc1nc2ccccc2nc1Nc1ccc(N2CCOCC2)cc1)c1cc(Cl)ccc1Cl returned CAL PDZ FP-1 12, SR-BI uptake up -73, dFosB act -14, CAL PDZ FP-2 0 and SR-BI DiI inh 73*.
COc1cc(NC(=O)c2cc(C3CC3)on2)c(OC)cc1Cl was read as CAL PDZ FP-1 7, SR-BI uptake up -81, dFosB act 1, CAL PDZ FP-2 1 and SR-BI DiI inh 81*.
O=C(C[C@@H]1C/C=C/CC[C@@H](Cc2ccc(F)cc2)C(=O)O[C@H](c2ccccc2)CNC1=O)NCCO was read as CAL PDZ FP-1 -4, SR-BI uptake up 0, dFosB act -5, CAL PDZ FP-2 1 and SR-BI DiI inh 1.
For Cc1ccccc1N=C/C=C1/C=C(c2ccccc2)OC(C)(C)O1 the results were CAL PDZ FP-1 -2, SR-BI uptake up -1, dFosB act -8, CAL PDZ FP-2 -3 and SR-BI DiI inh 1.
`CCN(CC)S(=O)(=O)c1ccc2oc(C(=O)Nc3ccc(OC)cc3OC)c(C)c2c1` gave CAL PDZ FP-1 -2, SR-BI uptake up -77, dFosB act -6, CAL PDZ FP-2 -1 and SR-BI DiI inh 77*.
O=C(CSc1nc2ccccc2c(=O)n1-c1ccccc1)N/N=C/C=C/c1ccccc1[N+](=O)[O-] was read as CAL PDZ FP-1 1, SR-BI uptake up -28, dFosB act -9, CAL PDZ FP-2 -2 and SR-BI DiI inh 28.
Screening CN(C)c1ccc(C(C(=O)NCc2ccccc2)N(Cc2ccco2)C(=O)c2snc(C(N)=O)c2N)cc1 (centres undefined) returned CAL PDZ FP-1 -4, SR-BI uptake up -9, dFosB act -16, CAL PDZ FP-2 -1 and SR-BI DiI inh 9.
For CN(CC(=O)Nc1ccc(Cl)c(C(F)(F)F)c1)C(=O)C1CSC2(C)CCC(=O)N12 (centres undefined) the results were CAL PDZ FP-1 -4, SR-BI uptake up 7, dFosB act -6, CAL PDZ FP-2 -2 and SR-BI DiI inh -7.
Screening CCCN1C(=O)/C(=C/c2ccc(N3CCCC3)c(C)c2)NC1=S returned CAL PDZ FP-1 0, SR-BI uptake up -87, dFosB act -7, CAL PDZ FP-2 -5 and SR-BI DiI inh 87*.

Screening results as filed in PubChem BioAssay.
